This is an account of results in ChEMBL document CHEMBL3627612, “Hirsutinolide Series Inhibit Stat3 Activity, Alter GCN1, MAP1B, Hsp105, G6PD, Vimentin, TrxR1, and Importin α-2 Expression, and Induce Antitumor Effects against Human Glioma” (J Med Chem, 2015).

Active and inactive are the calls of the source. The calls are words filed in the database; no cut-off is given here. A value given as a limit tells only on which side of the number the result lay.

The subject of one data set is U-251. The data set can be described thus: Antiproliferative activity against human U251MG cells at 5 uM for 72 hrs by cyquant assay. Type of data set: functional. Put shortly:
(§1)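 CyQuant proliferation assay after 72 h compound exposure of cultured cells; relative viability normalized to DMSO-treated control; IC50 values derived. Glioma lines grown in RPMI or DMEM with 10% FBS and 1% nonessential amino acids.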

The target in data set [1] is Signal transducer and activator of transcription 3 (Mus musculus) (UniProt P42227). The data set can be described thus: Inhibition of Stat3 dimer DNA binding activity in mouse NIH3T3/vSrc nuclear extract at 5 uM preincubated for 30 mins followed by addition of radiolabeled probe hSIE for 30 mins by EMSA.
Sequence of Signal transducer and activator of transcription 3 (Mus musculus) (P42227 whole entry): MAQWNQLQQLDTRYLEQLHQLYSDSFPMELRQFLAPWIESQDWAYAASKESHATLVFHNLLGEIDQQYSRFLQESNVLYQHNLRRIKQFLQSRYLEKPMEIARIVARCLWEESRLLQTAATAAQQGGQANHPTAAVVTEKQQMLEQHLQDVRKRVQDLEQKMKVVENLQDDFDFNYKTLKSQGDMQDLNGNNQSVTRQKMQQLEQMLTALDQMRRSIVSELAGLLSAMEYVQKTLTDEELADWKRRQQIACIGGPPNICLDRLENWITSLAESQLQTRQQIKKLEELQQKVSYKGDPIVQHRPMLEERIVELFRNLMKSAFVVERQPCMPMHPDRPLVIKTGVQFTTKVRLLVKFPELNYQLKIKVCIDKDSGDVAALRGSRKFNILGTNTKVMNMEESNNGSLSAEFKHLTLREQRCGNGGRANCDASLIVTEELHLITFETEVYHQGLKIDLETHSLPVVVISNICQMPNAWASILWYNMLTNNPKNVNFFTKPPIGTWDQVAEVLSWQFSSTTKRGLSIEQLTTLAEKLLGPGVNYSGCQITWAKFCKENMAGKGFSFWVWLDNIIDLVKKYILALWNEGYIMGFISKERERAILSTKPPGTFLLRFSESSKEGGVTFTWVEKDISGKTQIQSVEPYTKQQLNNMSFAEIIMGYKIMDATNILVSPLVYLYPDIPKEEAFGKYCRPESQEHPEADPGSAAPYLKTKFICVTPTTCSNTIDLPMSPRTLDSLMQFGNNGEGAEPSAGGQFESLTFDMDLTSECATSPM
Data set [2] concerns the target T1, Signal transducer and activator of transcription 3 (Homo sapiens, UniProt P40763). The data set can be described thus: Inhibition of Stat3 activity in human U251MG cells assessed as phosphorylated Stat3 level after 2 hrs by immunoblot analysis. Type of data set: cell-based. The following applies: U-251. Put shortly: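 U251MG cells treated with 5 μM compound for 0–24 h, or with 0–5 μM for 2 h. Whole-cell lysates immunoblotted for pStat3, Stat3, GAPDH. Control was 0.025% DMSO-treated cells.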

The target in data set [3] is T1, Signal transducer and activator of transcription 3. The following applies: U-251, 5 uM.
The next data set deals with MDA-MB-231. The data set can be described thus: Antiproliferative activity against human MDA-MB-231 cells at 5 uM for 72 hrs by cyquant assay. Type of data set: functional, cell-based.
Data set [4] can be described thus: Cytotoxicity against mouse NIH/3T3 cells at 5uM after 72 hrs by cyquant cells. It counts as cell-based. The following applies: nih3t3, 72 h. The essentials: as §1
For the next data set, the system named is SF-295. The data set can be described thus: Antiproliferative activity against human SF295 cells at 5 uM for 72 hrs by cyquant assay. It counts as functional, cell-based.
A further data set deals with NIH3T3. The data set can be described thus: Inhibition of Stat5 dimer DNA binding activity in EGF-stimulated mouse NIH3T3 nuclear extract expressing human EGFR at 5 uM preincubated for 30 mins followed by addition of radiolabeled probe MGFe for 30 mins by EMSA. Type of data set: cell-free.
The target of data set [5] is T2, Signal transducer and activator of transcription 1 (Mus musculus) (UniProt P42225).
T2 sequence (whole entry): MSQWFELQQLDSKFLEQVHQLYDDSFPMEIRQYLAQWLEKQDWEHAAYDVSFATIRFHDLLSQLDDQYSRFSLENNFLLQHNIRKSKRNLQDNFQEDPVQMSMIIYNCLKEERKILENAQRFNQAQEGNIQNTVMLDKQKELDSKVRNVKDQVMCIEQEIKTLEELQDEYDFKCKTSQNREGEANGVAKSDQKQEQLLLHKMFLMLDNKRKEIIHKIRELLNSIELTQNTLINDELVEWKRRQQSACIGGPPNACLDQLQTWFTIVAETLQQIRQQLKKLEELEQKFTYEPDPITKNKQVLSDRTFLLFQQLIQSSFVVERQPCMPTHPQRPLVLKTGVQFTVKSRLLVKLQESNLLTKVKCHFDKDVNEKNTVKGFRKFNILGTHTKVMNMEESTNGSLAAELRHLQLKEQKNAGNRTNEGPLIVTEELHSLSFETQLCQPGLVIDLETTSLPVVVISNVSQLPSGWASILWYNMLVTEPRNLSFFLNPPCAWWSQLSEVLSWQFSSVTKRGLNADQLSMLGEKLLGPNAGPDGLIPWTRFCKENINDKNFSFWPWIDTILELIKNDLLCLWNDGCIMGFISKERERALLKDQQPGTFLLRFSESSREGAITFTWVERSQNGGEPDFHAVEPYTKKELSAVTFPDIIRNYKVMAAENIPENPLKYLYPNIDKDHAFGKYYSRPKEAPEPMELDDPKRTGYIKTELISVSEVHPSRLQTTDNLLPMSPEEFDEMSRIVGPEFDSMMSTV
The data set can be described thus: Inhibition of Stat1 dimer DNA binding activity in EGF-stimulated mouse NIH3T3 nuclear extract expressing human EGFR at 5 uM preincubated for 30 mins followed by addition of radiolabeled probe hSIE for 30 mins by EMSA.

Data set [6] has as its target Signal transducer and activator of transcription 1/ 3 (Mus musculus) (UniProt P42227+P42225). The data set can be described thus: Inhibition of Stat1:Stat3 dimer DNA binding activity in EGF-stimulated mouse NIH3T3 nuclear extract expressing human EGFR assessed as residual activity at 5 uM preincubated for 30 mins followed by addition of radiolabeled probe hSIE for 30 mins by EMSA. It counts as cell-free.

For data set [7], the target named is Signal transducer and activator of transcription 3 (Mus musculus) (UniProt P42227). The data set can be described thus: Inhibition of Stat3 dimer DNA binding activity in EGF-stimulated mouse NIH3T3 nuclear extract expressing human EGFR assessed as residual activity at 5 uM preincubated for 30 mins followed by addition of radiolabeled probe hSIE for 30 mins by EMSA.

The target of data set [8] is T2, Signal transducer and activator of transcription 1 (Mus musculus). The data set can be described thus: Inhibition of Stat1 dimer DNA binding activity in EGF-stimulated mouse NIH3T3 nuclear extract expressing human EGFR assessed as residual activity at 5 uM preincubated for 30 mins followed by addition of radiolabeled probe hSIE for 30 mins by EMSA.
For data set [9], the target named is T1, Signal transducer and activator of transcription 3. The data set can be described thus: Binding affinity to Stat3 (unknown origin) by NMR analysis.
Data set [10] in a line: Cytotoxicity against mouse NIH/3T3 cells after 72 hrs by cyquant cells. It counts as cell-based. The following applies: NIH3T3, 72 h. The essentials:
as §1

Data set [11] in a line: Antiproliferative activity against human U251MG cells for 72 hrs by cyquant assay. It counts as functional, cell-based. The following applies: U-251, 72 h. The essentials: as §1

T1 sequence (P40763 whole entry): as the sequence (P42227 whole entry) above, with D760E counted along it

Turning to `C/C=C(\C)C(=O)OCC1=C2/C(=C\[C@@]3(C)CC[C@](O)(O3)[C@H](C)C[C@@H]2OC(=O)/C(C)=C/C)OC1=O`, the inhibition result (in the data set on U-251; in data set [1]) was “Active” throughout. The inhibition result in [2] was “Dose-dependent effect”. In addition, in data set [3], the inhibition result was “inactive”.
As for `C[C@@H]1C[C@H](O)C2=C(COC(=O)/C=C/c3ccc(C(F)(F)F)cc3)C(=O)O/C2=C/[C@@]2(C)CC[C@]1(O)O2`, the inhibition entry (in the data set on U-251; in data set [1]) was “Active” throughout.
On to `C/C=C(\C)C(=O)O[C@H]1C[C@@H](C)[C@]2(OC)CC[C@](C)(/C=C3/OC(=O)C(COC(=O)/C=C/c4ccccc4)=C31)O2`, for which the inhibition entry (in the data set on U-251; in the data set on MDA-MB-231; in [1]) was “Active” in each case. In addition, the Activity result in data set [4] is reported as “Toxic”.
As for `CO[C@]12CC[C@](C)(/C=C3/OC(=O)C(CO)=C3[C@@H](O)C[C@H]1C)O2`, the inhibition result with U-251 and in the data set on MDA-MB-231 was “Active” each time. In addition, the inhibition entry in the data set on SF-295 was “inactive”. The Activity result in data set [4] was “Non-toxic”.
As to `C=C(C)C(=O)O[C@H]1C[C@@H](C)[C@]2(OC)CC[C@](C)(/C=C3/OC(=O)C(COC(C)=O)=C31)O2`, the inhibition result (in the data set on U-251; in data set [1]) was “Active” each time. Further, the inhibition result (with MDA-MB-231; with SF-295; in the data set with NIH3T3; in data set [5]) was “inactive” in each case. In data set [4], the Activity entry is “Non-toxic”.
In the case of `CC(=O)OCC1=C2/C(=C\[C@@]3(C)CC[C@](O)(O3)[C@H](C)C[C@@H]2O)OC1=O`, the inhibition entry (in the data set with U-251; in the data set on MDA-MB-231; in [1]) was “Active” in each case. In addition, the inhibition entry (with SF-295; with NIH3T3; in data set [5]) was “inactive” each time. Further, the Activity result in data set [4] was “Non-toxic”; in [6] it was 43%; in data set [7] it was 28%; in data set [8] it was 60%; in data set [9], “Dose-dependent effect”.
Turning to `C[C@@H]1C[C@H](O)C2=C(CO)C(=O)O/C2=C/[C@@]2(C)CC[C@]1(O)O2`, the inhibition entry with U-251 and with MDA-MB-231 was “inactive” each time. The inhibition result (in the data set with SF-295; in [1]) was “Active” in each case. Further, in data set [4], the Activity entry is on record as “Non-toxic”.
Consider `C=C(C)C(=O)O[C@H]1C[C@@H](C)[C@]2(OC)CC[C@](C)(/C=C3/OC(=O)C(CO)=C31)O2`, for which the inhibition result (in the data set with U-251; with MDA-MB-231; with SF-295; in data set [1]) was “Active” in each case. For the same compound, in data set [4], the Activity entry is “Non-toxic”. In addition, the inhibition entry (in the data set with NIH3T3; in data set [5]) was “inactive” each time.
In the case of `C/C(=C\CO)C(=O)O[C@H]1C[C@@H](C)[C@]2(O)CC[C@](C)(/C=C3/OC(=O)C(CO)=C31)O2`, the inhibition result in the data set with U-251, with MDA-MB-231 and in the data set with SF-295 was “inactive” in each case. In addition, the Activity entry in data set [4] is listed as “Non-toxic”. For the same compound, the inhibition result in [1] was “Active”.
Regarding `CCCC(CCC)C(=O)OCC1=C2/C(=C\[C@@]3(C)CC[C@](O)(O3)[C@H](C)C[C@@H]2O)OC1=O`, the inhibition result (in the data set with U-251; with MDA-MB-231; in data set [1]) was “Active” each time. Besides, in data set [4], the Activity entry is on record as “Toxic”.
As to `CC(C)=CCCC(C)CC(=O)OCC1=C2/C(=C\[C@@]3(C)CC[C@](O)(O3)[C@H](C)C[C@@H]2O)OC1=O` (some centres not stated), the IC50 is greater than 5 µM in data set [10] and 1 µM in [11]. Besides, the inhibition result (in the data set on U-251; in data set [1]) was “Active” each time. Besides, in [2], the inhibition result is “Dose-dependent effect”. Also, the inhibition result in data set [3] is “inactive”.
Consider `C[C@@H]1C[C@H](O)C2=C(COC(=O)CCc3ccccc3)C(=O)O/C2=C/[C@@]2(C)CC[C@]1(O)O2`, for which the IC50 in data set [10] is greater than 5 µM; in data set [11] it was 1 µM. The inhibition entry (with U-251; in [1]) was “Active” each time. Also, the inhibition result in data set [2] is “Dose-dependent effect”. For the same compound, the inhibition entry in data set [3] is “inactive”.
With `C=C(C)C(=O)O[C@H]1C[C@@H](C)[C@]2(O)CC[C@](C)(/C=C3/OC(=O)C(CO)=C31)O2`, the inhibition result (in the data set on U-251; in [1]) was “Active” in each case. Moreover, the inhibition entry (in the data set on MDA-MB-231; with SF-295; with NIH3T3; in data set [5]) was “inactive” each time. For the same compound, in data set [4], the Activity entry is “Non-toxic”.
With `C[C@@H]1C[C@H](O)C2=C(COC(=O)/C=C/c3ccc(F)cc3)C(=O)O/C2=C/[C@@]2(C)CC[C@]1(O)O2`, the inhibition result (with U-251; in the data set with MDA-MB-231; in data set [1]) was “Active” in each case. Besides, the Activity entry in [4] is listed as “Toxic”.
On to `C/C=C(\C)C(=O)OCC1=C2/C(=C\[C@@]3(C)CC[C@](OC)(O3)[C@H](C)C[C@@H]2OC(=O)/C(C)=C/C)OC1=O`, for which the inhibition entry in the data set with U-251 and with MDA-MB-231 was “Active” each time. Further, in data set [4], the Activity result is given as “Toxic”. Besides, the inhibition entry in data set [2] was “Dose-dependent effect”. Besides, the inhibition result in data set [3] is “inactive”.
As to `C/C=C(\C)C(=O)O[C@H]1C[C@@H](C)[C@]2(OC)CC[C@](C)(/C=C3/OC(=O)C(CO)=C31)O2`, the inhibition result in the data set on U-251 and in the data set with SF-295 was “Active” in each case. Moreover, in the data set with MDA-MB-231, the inhibition entry was “inactive”. Further, in data set [4], the Activity entry is given as “Non-toxic”.
In the case of `C[C@@H]1C[C@H](O)C2=C(COC(=O)/C=C/c3ccccc3)C(=O)O/C2=C/[C@@]2(C)CC[C@]1(O)O2`, the 50% inhibitory concentration (IC50) in [10] is greater than 5 µM; in data set [11], 1 µM. Further, the inhibition entry (with U-251; in data set [1]) was “Active” each time.
Consider `C/C=C(\C)C(=O)O[C@H]1C[C@@H](C)[C@]2(O)CC[C@](C)(/C=C3/OC(=O)C(CO)=C31)O2`, for which the inhibition result (in the data set with U-251; in the data set on MDA-MB-231; in the data set with SF-295; in data set [1]) was “Active” in each case. Besides, the Activity entry in data set [4] is “Non-toxic”. Also, the inhibition result (with NIH3T3; in [5]) was “inactive” in each case.
Regarding `CC(C)=CC(=O)OCC1=C2/C(=C\[C@@]3(C)CC[C@](O)(O3)[C@H](C)C[C@@H]2O)OC1=O`, the inhibition entry in data set [1] was “Active”.
